IC50, inhibition and Activity data for 37 compounds are collected here from ChEMBL document CHEMBL4431355, “Design and synthesis of benzylpiperidine inhibitors targeting the menin-MLL1 interface” (Bioorg Med Chem Lett, 2016).

The target of experiment [1] is Menin/Histone-lysine N-methyltransferase MLL (Homo sapiens, UniProt O00255). Briefly: Inhibition of human recombinant full length menin/MLL1 (unknown origin) interaction using Ac-SRWRFPARPGTGRR-Ahx-Ahx-K-FAM as substrate after 15 mins by fluorescence polarization binding assay. Type of experiment: protein assay. In general terms: Polarisation of emitted light reports the rotation of a fluorescent probe.
Chain of Menin/Histone-lysine N-methyltransferase MLL (O00255 whole entry): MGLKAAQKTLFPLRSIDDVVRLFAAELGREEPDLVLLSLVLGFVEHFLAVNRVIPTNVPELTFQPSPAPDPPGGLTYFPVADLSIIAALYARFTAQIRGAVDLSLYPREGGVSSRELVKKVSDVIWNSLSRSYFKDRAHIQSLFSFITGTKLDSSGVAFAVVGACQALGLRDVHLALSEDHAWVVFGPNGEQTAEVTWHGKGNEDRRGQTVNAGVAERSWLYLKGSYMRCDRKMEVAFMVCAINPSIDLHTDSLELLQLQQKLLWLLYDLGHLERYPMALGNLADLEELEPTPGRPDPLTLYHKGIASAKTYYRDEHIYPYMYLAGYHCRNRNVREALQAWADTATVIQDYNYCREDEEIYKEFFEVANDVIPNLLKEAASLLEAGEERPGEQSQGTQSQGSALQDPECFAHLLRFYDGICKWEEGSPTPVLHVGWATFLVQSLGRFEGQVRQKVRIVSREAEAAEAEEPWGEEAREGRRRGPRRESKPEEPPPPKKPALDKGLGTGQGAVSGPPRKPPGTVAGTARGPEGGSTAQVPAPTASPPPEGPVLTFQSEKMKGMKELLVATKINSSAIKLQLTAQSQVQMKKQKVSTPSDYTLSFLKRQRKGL
Chain of Menin/Histone-lysine N-methyltransferase MLL (Q03164 1-2718 partner limits assumed): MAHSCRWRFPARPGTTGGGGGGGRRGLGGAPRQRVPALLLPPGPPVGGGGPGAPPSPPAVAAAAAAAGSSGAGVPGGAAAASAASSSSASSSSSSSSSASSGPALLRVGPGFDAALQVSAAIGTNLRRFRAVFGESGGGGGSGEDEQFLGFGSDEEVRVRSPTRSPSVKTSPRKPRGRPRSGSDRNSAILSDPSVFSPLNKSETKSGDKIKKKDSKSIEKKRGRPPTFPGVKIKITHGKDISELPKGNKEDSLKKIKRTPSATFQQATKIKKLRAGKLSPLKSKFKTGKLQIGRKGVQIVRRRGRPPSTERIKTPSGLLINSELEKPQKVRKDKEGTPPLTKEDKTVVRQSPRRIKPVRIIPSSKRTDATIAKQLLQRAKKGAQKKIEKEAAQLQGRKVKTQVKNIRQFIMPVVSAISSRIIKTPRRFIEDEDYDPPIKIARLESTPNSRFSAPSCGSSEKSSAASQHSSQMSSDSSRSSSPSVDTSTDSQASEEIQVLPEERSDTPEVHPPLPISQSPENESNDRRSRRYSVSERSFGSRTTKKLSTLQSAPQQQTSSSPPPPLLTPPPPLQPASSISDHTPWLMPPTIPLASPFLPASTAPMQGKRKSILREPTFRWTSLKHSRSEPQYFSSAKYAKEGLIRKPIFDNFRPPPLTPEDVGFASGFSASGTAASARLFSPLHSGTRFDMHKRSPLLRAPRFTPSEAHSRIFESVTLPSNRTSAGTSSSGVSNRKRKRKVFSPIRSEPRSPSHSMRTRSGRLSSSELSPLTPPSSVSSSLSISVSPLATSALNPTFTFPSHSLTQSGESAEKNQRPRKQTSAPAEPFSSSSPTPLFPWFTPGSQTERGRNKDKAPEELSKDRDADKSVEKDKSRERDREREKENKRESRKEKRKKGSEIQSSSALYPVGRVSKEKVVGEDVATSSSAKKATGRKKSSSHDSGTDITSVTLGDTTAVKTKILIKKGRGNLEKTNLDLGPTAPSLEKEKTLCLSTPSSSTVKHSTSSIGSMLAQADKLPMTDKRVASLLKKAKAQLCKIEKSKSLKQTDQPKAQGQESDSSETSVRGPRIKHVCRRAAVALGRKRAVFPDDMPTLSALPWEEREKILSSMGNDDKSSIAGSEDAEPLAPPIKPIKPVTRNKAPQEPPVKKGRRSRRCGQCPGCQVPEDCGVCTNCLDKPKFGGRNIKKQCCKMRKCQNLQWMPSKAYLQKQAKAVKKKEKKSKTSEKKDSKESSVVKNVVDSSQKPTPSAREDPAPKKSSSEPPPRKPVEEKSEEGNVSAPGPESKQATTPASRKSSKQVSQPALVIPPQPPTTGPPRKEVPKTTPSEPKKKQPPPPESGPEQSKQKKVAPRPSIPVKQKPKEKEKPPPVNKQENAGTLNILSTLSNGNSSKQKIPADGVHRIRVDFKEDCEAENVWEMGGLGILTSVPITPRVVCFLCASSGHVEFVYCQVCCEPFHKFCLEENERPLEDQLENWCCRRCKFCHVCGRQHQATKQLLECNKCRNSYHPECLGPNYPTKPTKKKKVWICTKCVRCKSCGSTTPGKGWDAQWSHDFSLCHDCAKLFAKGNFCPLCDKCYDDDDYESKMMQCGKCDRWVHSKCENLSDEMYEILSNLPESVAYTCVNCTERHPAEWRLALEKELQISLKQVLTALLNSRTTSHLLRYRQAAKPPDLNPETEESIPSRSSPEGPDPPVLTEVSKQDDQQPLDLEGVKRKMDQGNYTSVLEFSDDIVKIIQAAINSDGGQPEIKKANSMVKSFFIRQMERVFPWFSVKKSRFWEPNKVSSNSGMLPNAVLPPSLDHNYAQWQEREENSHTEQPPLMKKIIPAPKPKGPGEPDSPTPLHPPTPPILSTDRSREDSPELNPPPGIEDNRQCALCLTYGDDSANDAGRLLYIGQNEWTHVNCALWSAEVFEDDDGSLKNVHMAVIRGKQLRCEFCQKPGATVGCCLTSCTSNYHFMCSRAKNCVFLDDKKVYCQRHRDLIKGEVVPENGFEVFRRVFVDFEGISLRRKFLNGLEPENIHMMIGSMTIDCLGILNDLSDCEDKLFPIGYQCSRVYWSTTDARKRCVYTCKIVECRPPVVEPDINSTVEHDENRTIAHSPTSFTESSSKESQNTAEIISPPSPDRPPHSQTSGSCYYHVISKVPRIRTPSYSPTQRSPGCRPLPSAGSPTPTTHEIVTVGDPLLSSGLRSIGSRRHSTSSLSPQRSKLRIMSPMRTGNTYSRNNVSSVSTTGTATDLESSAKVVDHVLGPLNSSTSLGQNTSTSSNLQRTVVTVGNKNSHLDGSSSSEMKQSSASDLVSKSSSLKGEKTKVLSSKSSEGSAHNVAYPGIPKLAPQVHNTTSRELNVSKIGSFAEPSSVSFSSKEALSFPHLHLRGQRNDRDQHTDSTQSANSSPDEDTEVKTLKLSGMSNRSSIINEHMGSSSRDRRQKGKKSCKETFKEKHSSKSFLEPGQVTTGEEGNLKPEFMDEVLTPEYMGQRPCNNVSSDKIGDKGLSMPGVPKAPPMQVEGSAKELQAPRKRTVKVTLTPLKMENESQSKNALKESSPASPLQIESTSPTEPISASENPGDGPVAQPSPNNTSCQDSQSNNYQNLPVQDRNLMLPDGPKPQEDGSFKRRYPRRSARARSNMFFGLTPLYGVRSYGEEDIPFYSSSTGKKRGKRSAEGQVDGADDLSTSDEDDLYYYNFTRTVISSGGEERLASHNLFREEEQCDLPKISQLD
Chain of Menin/Histone-lysine N-methyltransferase MLL (Q03164 2719-3969 partner limits assumed): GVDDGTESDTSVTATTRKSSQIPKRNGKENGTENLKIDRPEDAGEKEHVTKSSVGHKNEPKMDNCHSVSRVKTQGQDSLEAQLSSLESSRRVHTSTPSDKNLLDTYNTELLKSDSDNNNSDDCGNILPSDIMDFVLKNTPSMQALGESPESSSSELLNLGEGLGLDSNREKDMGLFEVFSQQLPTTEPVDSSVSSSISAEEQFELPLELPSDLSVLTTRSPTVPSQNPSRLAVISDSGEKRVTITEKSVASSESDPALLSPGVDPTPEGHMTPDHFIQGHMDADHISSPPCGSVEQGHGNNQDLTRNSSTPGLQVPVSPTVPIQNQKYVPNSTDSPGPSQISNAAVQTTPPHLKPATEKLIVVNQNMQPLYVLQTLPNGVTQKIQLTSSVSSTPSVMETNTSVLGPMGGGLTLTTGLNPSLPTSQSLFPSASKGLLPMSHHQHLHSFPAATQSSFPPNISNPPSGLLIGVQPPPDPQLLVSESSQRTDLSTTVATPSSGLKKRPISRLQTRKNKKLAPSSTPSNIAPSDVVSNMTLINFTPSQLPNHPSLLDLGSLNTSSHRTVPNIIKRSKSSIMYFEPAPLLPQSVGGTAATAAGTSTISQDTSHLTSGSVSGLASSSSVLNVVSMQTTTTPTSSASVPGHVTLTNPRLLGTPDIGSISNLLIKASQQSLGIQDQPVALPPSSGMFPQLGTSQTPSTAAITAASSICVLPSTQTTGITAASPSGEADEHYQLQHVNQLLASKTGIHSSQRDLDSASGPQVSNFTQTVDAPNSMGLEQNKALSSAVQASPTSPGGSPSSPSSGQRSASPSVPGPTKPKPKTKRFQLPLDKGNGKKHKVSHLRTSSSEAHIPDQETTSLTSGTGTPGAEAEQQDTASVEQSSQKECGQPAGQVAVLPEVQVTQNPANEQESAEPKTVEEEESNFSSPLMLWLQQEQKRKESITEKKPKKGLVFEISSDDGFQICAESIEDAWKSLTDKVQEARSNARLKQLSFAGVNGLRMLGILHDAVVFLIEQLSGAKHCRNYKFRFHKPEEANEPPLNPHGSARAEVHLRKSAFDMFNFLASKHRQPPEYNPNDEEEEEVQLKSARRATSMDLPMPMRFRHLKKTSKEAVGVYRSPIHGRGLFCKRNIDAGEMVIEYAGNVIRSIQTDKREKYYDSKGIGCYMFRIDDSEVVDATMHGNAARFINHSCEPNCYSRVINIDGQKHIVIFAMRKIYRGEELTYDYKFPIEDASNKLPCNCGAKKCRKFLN

The target of experiment [2] is T1, Menin/Histone-lysine N-methyltransferase MLL (Homo sapiens) (UniProt O00255+Q03164). Description: Inhibition of human recombinant full length menin/MLL1 (unknown origin) interaction using Ac-SRWRFPARPGTGRR-Ahx-Ahx-K-FAM as substrate at 20 uM after 15 mins by fluorescence polarization binding assay. Type of experiment: protein assay.
T1 sequence (O00255 whole entry): as the sequence (O00255 whole entry) above
T1 sequence (Q03164 1-2718 partner limits assumed): as the sequence (Q03164 1-2718 partner limits assumed) above
T1 sequence (Q03164 2719-3969 partner limits assumed): as the sequence (Q03164 2719-3969 partner limits assumed) above
The next experiment deals with MV4-11. Description: Antiproliferative activity against human MV4-11 cells expressing MLL-AF4 after 7 days by MTS assay. Type of experiment: functional, cell-based. Particulars: for IC50: MV4-11, 168 h. The method, boiled down: (§1)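 Cells exposed to compounds for 7 days in a proliferation assay. IC50 is given as mean ± SD of triplicate determinations. K562 cells were tested up to 20 μM.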

A further experiment concerns K562. Description: Antiproliferative activity against human K562 cells after 7 days by MTS assay. Type of experiment: functional, cell-based. Particulars: K562, 168 h. The method, boiled down: as §1
A general note: Formazan colour is commonly taken as a measure of viable cells.

In experiment [3] the target is T1, Menin/Histone-lysine N-methyltransferase MLL (Homo sapiens). Briefly: Inhibition of menin/MLL1 interaction in human MV4-11 cells assessed as reduction in HOXA9 mRNA level after 6 days by qRT-PCR analysis. Type of experiment: cell-based. The procedure, abridged: (§2)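 MV-4-11 cells incubated with compound for 6 days. HOXA9 expression measured by quantitative real-time PCR, normalized to β-actin and expressed relative to DMSO-treated cells. Triplicate means ± SD; experiment repeated 3 times.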
(Real-time PCR tracks product formation cycle by cycle.)

The target is the same in experiment [4]. Briefly: Inhibition of menin/MLL1 interaction in human MV4-11 cells assessed as reduction in HOXA9 mRNA level at 10 uM after 6 days by qRT-PCR analysis relative to control. The experiment is classed as cell-based. The method, boiled down: as §2

For orientation: IC50 means the concentration needed to halve the response being measured. Broadly, the inhibition is the change of the read-out against control, counted positive when it falls.

For `FC(F)(F)Cc1cc2c(NC3CCN(CCc4ccccc4)CC3)ncnc2s1`, the IC50 in experiment [1] turned out to be 1800 nM. Turning to `FC(F)(F)Cc1cc2c(NC3CCN(Cc4ccc5ccccc5c4)CC3)ncnc2s1`, the inhibition in experiment [2] was 15.6%. In the case of `COc1ccc(CN2CCC(Nc3ncnc4sc(CC(F)(F)F)cc34)CC2)cc1`, the IC50 in experiment [1] was 640 nM; in the experiment on MV4-11, 2420 nM; with K562, above 20000 nM.

On to `N#Cc1ccc(NCCCN2CCN(c3ncnc4sc(CC(F)(F)F)cc34)CC2)cc1`, for which the IC50 in experiment [1] was 1540 nM; with MV4-11 it was 2690 nM; with K562, above 20000 nM. For `FC(F)(F)Cc1cc2c(NC3CCN(Cc4ccc(-c5ccccc5)cc4)CC3)ncnc2s1`, the inhibition in experiment [2] came to 4.6%. On the same count and under the same terms, the same measure for `FC(F)(F)Cc1cc2c(NCC3CCN(Cc4ccc(C(F)(F)F)cc4)CC3)ncnc2s1`: 18.5%. In the case of `CC1(C)CN=C(N2CCN(c3ncnc4sc(CC(F)(F)F)cc34)CC2)S1`, the IC50 in the experiment with MV4-11 is 640 nM; in the experiment on K562 it was above 20000 nM. In the case of `FC(F)(F)Cc1cc2c(NC3CCN(Cc4ccco4)CC3)ncnc2s1`, in experiment [1], the IC50 was 4690 nM.

For the compound `NCCOc1cccc(CN2CCC(Nc3ncnc4sc(CC(F)(F)F)cc34)CC2)c1`, the IC50 is 1220 nM in experiment [1], 4150 nM with MV4-11 and above 20000 nM with K562.

Consider `N#Cc1ccc(OCCCN2CCN(c3ncnc4sc(CC(F)(F)F)cc34)CC2)cc1`, for which the IC50 in experiment [1] was determined as 430 nM; with MV4-11, 1020 nM; in the experiment with K562, 9120 nM. The Activity result in the experiment with MV4-11 is “Dose-dependent effect”. Regarding `NCCCOc1cccc(CN2CCC(Nc3ncnc4sc(CC(F)(F)F)cc34)CC2)c1`, in experiment [3], the inhibition result was “Dose-dependent effect”. In addition, the IC50 is 670 nM in experiment [1], 390 nM in the experiment on MV4-11 and above 20000 nM with K562. Besides, the Activity result in the experiment on MV4-11 was “Dose-dependent effect”. Consider `N#Cc1ccc(CN2CCC(Nc3ncnc4sc(CC(F)(F)F)cc34)CC2)cc1`, for which, in experiment [2], the inhibition was 25%.

Regarding `FC(F)(F)Cc1cc2c(NCC3CCN(Cc4ccccc4)CC3)ncnc2s1`, the IC50 in experiment [1] is 2240 nM; in the experiment on MV4-11 it was 2330 nM; in the experiment with K562, above 20000 nM. In the same order, the values of `Fc1ccc(CN2CCC(Nc3ncnc4sc(CC(F)(F)F)cc34)CC2)cc1` are 2000 nM, 6320 nM and above 20000 nM. As to `C#CCN1CCC(Nc2ncnc3sc(CC(F)(F)F)cc23)CC1`, the inhibition in experiment [2] came to 31.3%.

For `CCCN1CCC(Nc2ncnc3sc(CC(F)(F)F)cc23)CC1`, the IC50 in experiment [1] is 5670 nM. `FC(F)(F)Cc1cc2c(Nc3ccc(Cc4ccccc4)cc3)ncnc2s1`: the inhibition in experiment [2] was found to be 2%. Turning to `Nc1cccc(CN2CCC(Nc3ncnc4sc(CC(F)(F)F)cc34)CC2)c1`, in experiment [1], the IC50 stood at 1260 nM. On the same count and under the same terms, the same measure for `CN1CCC(Oc2cccc(CN3CCC(Nc4ncnc5sc(CC(F)(F)F)cc45)CC3)c2)CC1`: 2350 nM. On to `FC(F)(F)Cc1cc2c(NC3CCN(Cc4ccsc4)CC3)ncnc2s1`, for which the inhibition is 70% in experiment [4] and “Dose-dependent effect” in experiment [3]. Also, the values for the concentration for half-maximal inhibition (IC50) (in experiment [1]; in the experiment on MV4-11; in the experiment with K562) were 220 nM, 790 nM and above 20000 nM, respectively. The Activity entry in the experiment on MV4-11 was “Dose-dependent effect”.

For `FC(F)(F)Cc1cc2c(NC3CCN(Cc4cccc(OC5CCNCC5)c4)CC3)ncnc2s1`, the IC50 in experiment [1] is 13400 nM. In the case of `Fc1ccc(CN2CCC(CNc3ncnc4sc(CC(F)(F)F)cc34)CC2)cc1`, the IC50 in experiment [1] is 1170 nM; with MV4-11, 2980 nM; in the experiment with K562 it was above 20000 nM. `N#Cc1ccc(NCCN2CCN(c3ncnc4sc(CC(F)(F)F)cc34)CC2)cc1`: the IC50 in experiment [1] is above 20000 nM.

`FC(F)(F)Cc1cc2c(NC3CCN(Cc4cccc5ccccc45)CC3)ncnc2s1`: the inhibition in experiment [2] was determined as 2.4%. With `FC(F)(F)Cc1cc2c(NC3CCNCC3)ncnc2s1`, in experiment [1], the IC50 worked out at 32800 nM.

For `CN(C)CCOc1cccc(CN2CCC(Nc3ncnc4sc(CC(F)(F)F)cc34)CC2)c1`, the IC50 in experiment [1] is 780 nM; in the experiment on MV4-11, 3490 nM; with K562, above 20000 nM.

As to `N#Cc1ccc(CN2CCC(CNc3ncnc4sc(CC(F)(F)F)cc34)CC2)cc1`, in experiment [2], the inhibition was found to be 33.4%. Turning to `N#Cc1ccc(OCCN2CCN(c3ncnc4sc(CC(F)(F)F)cc34)CC2)cc1`, the IC50 in experiment [1] was above 20000 nM. On the same count and under the same terms, then `Cc1cccc(CN2CCC(CNc3ncnc4sc(CC(F)(F)F)cc34)CC2)c1`, with 3800 nM. Consider `O=[N+]([O-])c1cccc(CN2CCC(Nc3ncnc4sc(CC(F)(F)F)cc34)CC2)c1`, for which, in experiment [2], the inhibition is 43%.

For the compound `FC(F)(F)Cc1cc2c(NC3CCN(Cc4ccccc4)CC3)ncnc2s1`, the IC50 is 470 nM in experiment [1], 1020 nM in the experiment with MV4-11 and above 20000 nM with K562. Besides, the Activity result in the experiment with MV4-11 was “Dose-dependent effect”. Turning to `COc1ccc(CN2CCC(CNc3ncnc4sc(CC(F)(F)F)cc34)CC2)cc1`, the IC50 in experiment [1] is 1070 nM; in the experiment on MV4-11 it was 1280 nM; in the experiment on K562, above 20000 nM. In the same order, the values of `CNCCCOc1cccc(CN2CCC(Nc3ncnc4sc(CC(F)(F)F)cc34)CC2)c1` are 1120 nM, 1650 nM and 9510 nM. As for `FC(F)(F)Cc1cc2c(NC3CCN(Cc4ccncc4)CC3)ncnc2s1`, the IC50 in experiment [1] amounted to 2700 nM.

Consider `FC(F)(F)Cc1cc2c(NC3CCN(Cc4ccc(C(F)(F)F)cc4)CC3)ncnc2s1`, for which, in experiment [2], the inhibition was -2.5%. As to `FC(F)(F)Cc1cc2c(NC3CCN(CC4CC4)CC3)ncnc2s1`, the figures for the IC50 (in experiment [1]; in the experiment with MV4-11; in the experiment on K562) were 770 nM, 6490 nM and above 20000 nM, respectively. For `CN(C)CCCOc1cccc(CN2CCC(Nc3ncnc4sc(CC(F)(F)F)cc34)CC2)c1`, the IC50 in experiment [1] stood at 7350 nM.
